Measurements taken from ChEMBL document CHEMBL1140224, “Dihydrofuro[3,4-c]pyridinones as inhibitors of the cytolytic effects of the pore-forming glycoprotein perforin” (J Med Chem, 2008).
The source made the active and inactive calls. No cut-off for these calls is given here.

Experiments:
[1] = molecular target: T1, Tumor necrosis factor ligand superfamily member 6 (Homo sapiens) (UniProt P48023); experiment: Inhibition of Fas ligand-mediated death of human Jurkat T cells upto 20 uM after 30 mins by 51Cr release assay; assay type: cell-based
T1 sequence (whole entry): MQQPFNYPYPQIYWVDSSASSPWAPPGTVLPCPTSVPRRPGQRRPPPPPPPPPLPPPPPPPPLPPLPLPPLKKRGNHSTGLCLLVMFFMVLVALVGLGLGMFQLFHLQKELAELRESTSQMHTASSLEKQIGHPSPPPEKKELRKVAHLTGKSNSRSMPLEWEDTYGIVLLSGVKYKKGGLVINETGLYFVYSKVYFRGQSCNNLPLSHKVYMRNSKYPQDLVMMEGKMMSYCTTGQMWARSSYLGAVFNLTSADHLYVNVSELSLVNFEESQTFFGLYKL
Outline: (§1)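 Fifty thousand 51Cr-labeled Jurkat cells preincubated with 20 µM final inhibitor for 30 min at 37 °C. Anti-Fas agonistic mAb CH11 or recombinant TRAIL, each at 250 ng/mL final, in RPMI with 1% BSA for 2 h. Controls were DMSO diluent and a non-inhibitor at the same concentration; SDS gave maximum release. Supernatant 51Cr γ-counted, triplicates, mean ± SEM.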

[2] = molecular target: Pneumolysin (Streptococcus pneumoniae serotype 4 (strain ATCC BAA-334 / TIGR4)) (UniProt P0C2J9); experiment: Inhibition of Streptococcus pneumoniae pneumolysin-mediated lysis of sheep red blood cells
Chain of Pneumolysin (Streptococcus pneumoniae serotype 4 (strain ATCC BAA-334 / TIGR4)) (P0C2J9 whole entry): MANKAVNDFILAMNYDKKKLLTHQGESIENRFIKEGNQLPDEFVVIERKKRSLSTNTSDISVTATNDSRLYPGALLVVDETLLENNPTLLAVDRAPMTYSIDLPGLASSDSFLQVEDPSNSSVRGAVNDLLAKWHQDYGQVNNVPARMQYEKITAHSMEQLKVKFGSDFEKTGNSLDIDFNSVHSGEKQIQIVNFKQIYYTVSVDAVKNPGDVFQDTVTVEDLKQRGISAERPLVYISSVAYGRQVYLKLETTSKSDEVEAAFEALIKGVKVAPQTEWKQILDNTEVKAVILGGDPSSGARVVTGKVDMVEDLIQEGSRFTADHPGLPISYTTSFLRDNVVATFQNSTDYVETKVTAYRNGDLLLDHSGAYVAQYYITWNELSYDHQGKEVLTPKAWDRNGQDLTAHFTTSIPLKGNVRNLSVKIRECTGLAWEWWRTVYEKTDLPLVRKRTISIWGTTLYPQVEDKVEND
Outline: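 Single-point test at 20 µM compound, using the perforin/SRBC turbidity format with pneumolysin in place of perforin. Compound in DMSO is preincubated with the lytic protein for at least 30 min. Sheep red blood cells in RBC buffer are then added, and absorbance at 650 nm is read at 0 min and after 15 min at 37 °C. Matching DMSO serves as negative control.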

[3] = molecular target: T2, Perforin-1 (Homo sapiens) (UniProt P14222); experiment: Inhibition of human KHYG-1 NK cells delivered perforin-mediated death of human K562 cells upto 20 uM preincubated for 20 mins with KHYG-1 cells measured after 30 mins by 51Cr release assay; assay type: cell-based; details: in the assay text read “measured after 4 hrs” for “measured after 30 mins”
T2 sequence (whole entry): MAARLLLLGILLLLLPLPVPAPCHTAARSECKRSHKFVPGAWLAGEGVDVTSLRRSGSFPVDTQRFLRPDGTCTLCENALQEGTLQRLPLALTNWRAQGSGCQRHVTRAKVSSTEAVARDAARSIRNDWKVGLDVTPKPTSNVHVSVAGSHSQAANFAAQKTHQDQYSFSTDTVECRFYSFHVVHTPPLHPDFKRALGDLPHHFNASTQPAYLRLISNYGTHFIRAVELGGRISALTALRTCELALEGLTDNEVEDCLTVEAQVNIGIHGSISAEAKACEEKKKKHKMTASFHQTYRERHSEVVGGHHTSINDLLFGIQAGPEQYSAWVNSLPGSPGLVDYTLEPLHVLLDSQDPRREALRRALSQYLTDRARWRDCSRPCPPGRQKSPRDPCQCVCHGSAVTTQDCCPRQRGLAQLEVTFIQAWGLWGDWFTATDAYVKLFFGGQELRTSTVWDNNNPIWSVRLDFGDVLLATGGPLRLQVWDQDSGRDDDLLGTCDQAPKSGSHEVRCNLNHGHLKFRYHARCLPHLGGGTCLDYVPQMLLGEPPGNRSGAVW
Outline: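 KHYG-1 NK cells (4 × 10^5/ml, RPMI + 0.1% BSA) given inhibitor up to 20 µM, 20 min at RT. K562 targets labeled with 75 µCi 51Cr for 90 min at 37 °C, added at effector:target 2:1, 4 h at 37 °C. % specific lysis from experimental, spontaneous and maximum release. Mean of triplicates ± SEM; inhibition relative to untreated control, DMSO vehicle control.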

[4] = molecular target: Tumor necrosis factor ligand superfamily member 10 (Homo sapiens) (UniProt P50591); experiment: Inhibition of recombinant TRAIL-mediated death of human Jurkat T cells upto 20 uM after 30 mins by 51Cr release assay; assay type: cell-based; outline: as §1
Chain of Tumor necrosis factor ligand superfamily member 10 (Homo sapiens) (P50591 whole entry): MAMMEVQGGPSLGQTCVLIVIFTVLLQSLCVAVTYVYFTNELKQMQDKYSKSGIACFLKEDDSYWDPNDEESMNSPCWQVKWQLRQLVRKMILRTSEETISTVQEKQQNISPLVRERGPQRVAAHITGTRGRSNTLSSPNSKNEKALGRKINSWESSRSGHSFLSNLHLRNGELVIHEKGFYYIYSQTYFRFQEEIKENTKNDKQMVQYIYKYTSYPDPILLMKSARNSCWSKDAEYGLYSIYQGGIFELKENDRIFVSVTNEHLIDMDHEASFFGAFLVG

[5] = molecular target: T2, Perforin-1 (Homo sapiens); experiment: Inhibition of human CD3-CD56+ NK cell delivered perforin-mediated death of human K562 cells upto 20 uM preincubated for 30 mins with human CD3-CD56+ NK cell measured after 4 hrs by 51Cr release assay; assay type: cell-based
Outline: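 Human CD3-CD56+ NK cells taken from donor buffy coats by Ficoll then negative MACS selection. Used same day or after up to 3 days in 100 U/mL IL-2. Up to 2 × 10^5 NK cells with inhibitor, DMSO or medium in RPMI 0.1% BSA, 30 min at RT. 1 × 10^4 51Cr-labeled K562 added, 4 h at 37 °C, % specific lysis, triplicates.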

Salmonella typhimurium = experiment: Mutagenic activity in Salmonella Typhimurium TA100 by Ames assay; assay type: toxicity, organism-based; details: salmonella enterica subsp. enterica serovar typhimurium
[6] = Cytotoxicity against human KHYG-1 cells assessed as cell viability upto 20 uM after 24 hrs by trypan blue exclusion assay; assay type: cell-based; details: read-out: Activity
Outline: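 KHYG-1 cells at 4 × 10^5 cells/ml in RPMI + 0.1% BSA, compound up to 20 µM added for 20 min at RT. RPMI 0.1% BSA added in place of targets, 4 h at 37 °C, then washed ×3 and held 18 to 24 h at 37 °C in complete medium. Trypan blue read: clear cells as percent of total. DMSO vehicle control.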

Row | SMILES | inhibition [3] [%] | Activity (Salmonella typhimurium) | viability at 24 h [6] [%] | other results
1 | Cc1cc2c(c(=S)[nH]1)C(=O)O/C2=C\c1ccc(C)o1 | 50 | Active | 72 | Activity [1]: inactive; Activity [2]: inactive; Activity [4]: inactive; inhibition [5]: > 70%
2 | Cc1cc2c(c(=O)[nH]1)C(=O)O/C2=C\c1cc2ccccc2s1 | 65 |  | 100 | 
3 | Cc1cc2c(c(=S)[nH]1)C(=O)O/C2=C\c1cc2ccccc2[nH]1 | 95 |  | 0 | 
4 | Cc1cc2c(c(=S)[nH]1)C(=O)O/C2=C\c1ccc(-c2ccccc2)s1 | 100 |  | 0 | 
5 | Cc1cc2c(c(=S)[nH]1)C(=O)O/C2=C\c1ccc[nH]1 |  | Not Active |  | 
6 | Cc1cc2c(c(=S)[nH]1)C(=O)O/C2=C\c1cccs1 |  | Not Active |  | 
7 | COc1ccc2oc(/C=C3\OC(=O)c4c3cc(C)[nH]c4=S)cc2c1 | 100 |  | 0 | 
8 | Cc1cc2c(c(=S)[nH]1)C(=O)O/C2=C\c1ccco1 |  | Active |  | 
9 | Cc1cc2c(c(=S)[nH]1)C(=O)O/C2=C\c1csc2ccccc12 | 63 | Not Active | 88 | 
